“Also recorded” adds a separate entry of the source.
What was measured:
[1] = system: A172 cells expressing IDO1 and TDO; test: Kyn production in A172 cells expressing IDO1 and TDO by IFN-γ stimulation; type: cell-based, human; conditions: IFN-γ 10 ng/mL; 524 μM L-Trp, 24 hours
Procedure, shortened: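 A172 cells, grown 24 h after seeding, were given test compound 1 h before co-addition of L-Trp (final 524 μM) and IFN-γ (final 10 ng/mL) to express IDO1 and TDO. After 24 h, Kyn was quantified by Ehrlich reaction (CCl₃COOH plus p-dimethylaminobenzaldehyde in acetic acid) at 460 nm. IFN-γ-stimulated, DMSO-treated cells served as control. Triplicates; 3 independent experiments.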

A172 (TDO) = test: Cell-based Kyn production assay in A172 cells; set-up: species or system human; conditions: A172 cells expressing TDO
Procedure, shortened: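 TDO-dependent Kyn production: A172 cells were seeded and grown 24 h, exposed to test compound for 1 h, then given L-Trp (final 524 μM) without cytokine and cultured 24 h. Kyn was detected by Ehrlich reaction, adding aqueous 7% CCl₃COOH mixed 2:5 with 2% p-dimethylaminobenzaldehyde in acetic acid, and absorbance read at 460 nm. Triplicate samples; 3 independent experiments.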

rhTDO [2] = target: T1, rhTDO (Homo sapiens, UniProt P48775); test: Kinetics analysis; type: biochemical; conditions: Lineweaver-Burk plot; 680C91 0.5 and 1 μM, PVZB3001 1 and 2 μM
T1 sequence (P48775 whole entry): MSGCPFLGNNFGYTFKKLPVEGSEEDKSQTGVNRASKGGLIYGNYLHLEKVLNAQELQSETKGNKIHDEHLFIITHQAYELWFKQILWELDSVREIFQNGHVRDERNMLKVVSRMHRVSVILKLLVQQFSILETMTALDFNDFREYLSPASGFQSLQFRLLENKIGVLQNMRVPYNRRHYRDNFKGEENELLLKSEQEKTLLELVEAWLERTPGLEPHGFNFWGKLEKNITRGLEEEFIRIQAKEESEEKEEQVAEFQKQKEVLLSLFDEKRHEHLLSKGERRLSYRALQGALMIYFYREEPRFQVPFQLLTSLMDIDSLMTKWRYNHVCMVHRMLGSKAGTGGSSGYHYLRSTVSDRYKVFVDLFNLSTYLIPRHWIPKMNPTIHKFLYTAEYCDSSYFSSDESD
Procedure, shortened: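 Mode of inhibition was taken from Lineweaver–Burk plots of the recombinant human enzyme, plotting inverse initial rate against inverse L-Trp concentration with or without test compound. DMSO served as control.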

rhIDO1 = rhIDO1 (Homo sapiens, UniProt P14902); test: Enzyme assay; type: biochemical; conditions: read-out: IC50 value on rhIDO1; cell-free; 200 μM L-Trp
Sequence of rhIDO1 (P14902 whole entry): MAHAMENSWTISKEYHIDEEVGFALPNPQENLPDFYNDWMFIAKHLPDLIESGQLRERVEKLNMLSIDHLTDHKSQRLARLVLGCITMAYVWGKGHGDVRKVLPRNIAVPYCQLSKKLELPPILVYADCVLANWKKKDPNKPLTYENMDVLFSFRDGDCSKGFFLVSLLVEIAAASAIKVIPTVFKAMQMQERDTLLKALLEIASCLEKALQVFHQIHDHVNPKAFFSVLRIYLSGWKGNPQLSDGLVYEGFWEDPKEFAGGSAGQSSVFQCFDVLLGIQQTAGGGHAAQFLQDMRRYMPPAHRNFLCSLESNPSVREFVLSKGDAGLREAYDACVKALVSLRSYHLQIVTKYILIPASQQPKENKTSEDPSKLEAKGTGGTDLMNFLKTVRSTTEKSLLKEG

TDO [3] = test: TDO mRNA expression in A172 cells; type: cell-based, human; conditions: for TDO expression: mRNA and Western blot (Supplemental Figure 2)
NK-92MI cells [4] = test: NK-92MI viability after addition of Kyn; type: cell-based, human; conditions: 72 h after addition of Kyn
NK-92MI cells [5] = test: Granzyme B production assay in NK-92MI; type: cell-based, human; conditions: NK-92MI treated with Kyn 72 h, then 5.5 h fresh medium; ELISA
Procedure, shortened: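 NK-92MI cells were pre-cultured for 72 h with Kyn, then moved to fresh medium without Kyn for 5.5 h. Culture supernatant was collected and granzyme B quantified with a human granzyme B ELISA following the kit protocol.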

CT26-Ido1 tumors = test: Antitumor activity in mice bearing CT26-Ido1 tumors; type: in vivo, mouse; conditions: oral, 50.0 mg/kg
Procedure, shortened: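 Female BALB/c mice (6 weeks) received 1 × 10⁵ CT26-Ido1 cells s.c. in the right and left dorsal regions. On day 6 they were randomised (n = 8) to vehicle or 12.5, 25 or 50 mg/kg p.o. once daily. Caliper diameters were taken every 2 days to day 14, with V = (W² × L)/2. Tumours were weighed on day 14 and %IR was taken from mean tumour weights versus vehicle. Body weight every 2 days was expressed relative to day 1. Tumour Kyn and Trp were measured by ELISA after dissociation in PBS.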

rhTDO [6] = target: T1, rhTDO; test: Enzyme assay; type: biochemical
A172 cells = test: Cell viability assay; type: cell-based, human
Procedure, shortened: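 A172 cells were seeded and grown 24 h, then given test compound for 1 h before L-Trp (final 524 μM), with no IFN-γ. After 24 h of culture, WST-8 was added for 40–60 min at 37°C and absorbance read at 450 nm. Triplicate samples; 3 independent experiments.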

TDO [7] = test: Western blot of TDO protein in A172 cells; type: cell-based, human; conditions: at 1000 nM
Procedure, shortened: (§1)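 Cells were lysed in RIPA buffer with protease inhibitors. Lysate (20–30 μg protein/lane) was separated by polyacrylamide gel electrophoresis and transferred to PVDF. Membranes were blocked with 5% skim milk or a signal-enhancing blocking reagent, then probed with primary antibody overnight at 4°C and secondary antibody 1 h at room temperature. Bands were visualised by ECL imaging.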

ERK1/2 = test: Western blot of ERK1/2 phosphorylation in A172 cells; type: cell-based, human
Procedure, shortened: as §1

Fc1ccc2c(/C=C/c3cccnc3)c[nH]c2c1 [680C91]
Kyn production in A172 cells expressing both IDO1 and TDO (in words) [1]: decreased Kyn production; also recorded: Partial inhibition of Kyn production | Kyn production in A172 cells (in words) (A172 (TDO)): reduced | Inhibition pattern against TDO (rhTDO [2]): competitive inhibition | IC50 (rhIDO1): > 10 µM

Cc1cc(C(=O)NOCCO)c(Nc2ccc(I)cc2F)n(C)c1=O [AZD8330]
TDO expression (TDO [3]): reduction of TDO expression | Kyn production in A172 cells (in words) (A172 (TDO)): attenuated Kyn production

Nc1ccccc1C(=O)CC(N)C(=O)O (stereo not shown) [Kyn, Kynurenine]
Viability of NK-92MI cells (NK-92MI cells [4]): reduced | Granzyme B production (NK-92MI cells [5]): reduced

Cn1c(=O)c(F)c(Nc2ccc(I)cc2F)c2c(=O)n(C[C@@H](O)CO)cnc21 [TAK-733]
TDO expression (TDO [3]): reduction of TDO expression | Kyn production in A172 cells (in words) (A172 (TDO)): attenuated Kyn production

NS(=O)(=O)NCCNc1nonc1C(=NO)Nc1ccc(F)c(Br)c1 [epacadostat]
Antitumor effect (CT26-Ido1 tumors): moderate effect without statistical significance | Kyn production in A172 cells expressing both IDO1 and TDO (in words) [1]: decreased Kyn production; also recorded: inhibited Kyn production more effectively | Enzymatic activity of TDO (rhTDO [6]; at 1 μM or higher concentrations): inhibited the enzymatic activity of TDO

CC(=O)Nc1cccc(-n2c(=O)n(C3CC3)c(=O)c3c(Nc4ccc(I)cc4F)n(C)c(=O)c(C)c32)c1 [trametinib]
TDO mRNA expression (TDO [3]; at 100 nM): downregulated | Cell viability of A172 cells (in words) (A172 cells): without reducing cell viability | Kyn production in A172 cells (in words) (A172 (TDO)): decreased Kyn production in a dose-dependent manner | TDO protein expression (TDO [7]): downregulated | ERK1/2 phosphorylation (ERK1/2): inhibition of ERK1/2 phosphorylation | Inhibitory activity against rhTDO (in words) (rhTDO [6]; cell-free assay): did not inhibit

Source: paper PMC9716449 (International Journal of Tryptophan Research : IJTR, 2022)
